# Hits are enriched below; roughly 2.3% of the tested compounds scored in any of these assays.
# STEP block: inhibitors of human striatal-enriched phosphatase STEP | P54829 | recombinant STEP, OMFP fluorogenic substrate, fluorescence | inhibition, % at 20 µM | 360,000 tested, 0.25% active;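 active means inhibition at 20 µM, scaled per plate between control wells, above about 37%, limit read from the data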;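 further: 0% = DMSO with enzyme and substrate and 100% = substrate only without enzyme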
#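 Material: STEP (striatal-enriched tyrosine phosphatase) enzyme, cell-free | Medium: 50 mM Bis-Tris pH 6.0 with 2.5 mM DTT and 0.005% Tween 20 | Read-out: Percent inhibition scaled to no-enzyme and uninhibited-enzyme controls, plate-pattern corrected | Signal: Fluorescence read at 480 nm ex / 540 nm em | Times: 20 min reaction, room temperature, in the dark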
# Rpn11 inh: inhibitors of human proteasome Rpn11; O00487; human 26S proteasome, Ub4-pepOG fluorescence polarization; 20S core pre-blocked with epoxomicin; inhibition, % at 20 µM; 360,000 tested, 0.59% active; AID 588493;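 active means inhibition at 20 µM, scaled to each plate's controls, above about 33%, limit read from the data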
# SUMO1 PPI mod: modulators of human SUMO1-mediated protein-protein interactions. SUMO1 binding to a labelled peptide, TR-FRET, 1 h. inhibition, % at 20 µM. 360,000 tested, 0.33% active. AID 602429; in the data active means inhibition above about 37%
# LMPTP block: LMPTP (human) inhibition | P24666 | recombinant LMPTP-A, OMFP fluorogenic substrate, fluorescence intensity | inhibition, % at 20 µM | 360,000 tested, 0.22% active;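 active means compounds that cut the enzyme signal by at least half of the control window in the single-dose screen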;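 further: plate controls were DMSO wells with enzyme plus substrate for no effect and substrate without enzyme for full effect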
#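 Assay system: LMPTP-A enzyme. Input: 0.625 nM LMPTP-A final. Probe or stimulus: 400 µM OMFP. Compound dosing: single 20 µM dose. Schedule: 50 min dark incubation at room temperature. Detection: fluorescence intensity of OMFP turnover product. Read-out: percent inhibition versus substrate-only and uninhibited controls. Benchmarks: no-enzyme low control, uninhibited high control.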
# DNMT1 block: DNMT1 (human) enzyme inhibition; P26358; DNMT1 molecular beacon, Hinp1I cleavage, fluorescence; inhibition (reported as % activation of signal), % at 10 µM; 360,000 tested, 0.83% active; AID 588458; in the data active means inhibition above about 50%
# Scp1 inh: blocks human Scp-1 phosphatase activity | Q9GZU7 | Recombinant Scp1, phosphopeptide, malachite green phosphate absorbance | inhibition, % at 20 µM | 340,000 tested, 0.88% active | AID 493091;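 active means inhibition above about 50% at 20 µM, limit read from the data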;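 further: plate controls were DMSO wells with enzyme for no effect and wells lacking enzyme for full effect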
#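 assay system = SCP-1 phosphatase catalytic domain, residues 76-261 | buffer or medium = 50 mM Tris acetate pH 5.5, 0.005% Tween-20, 10 mM MgCl2 | incubation = enzyme reaction 45 min at room temperature, colour 5 min, stabilisation 30 min | signal = Phosphate-binding colour reagent, absorbance read at 630 nm | measure = % inhibition at 20 µM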
# Scp-1 conf: Scp-1 (human) inhibition, single-dose confirmed. shares compounds with Scp1 inh. recombinant SCP-1 catalytic domain, phosphate release, malachite green absorbance. inhibition, % at 20 µM. 2,500 tested, 61% active. AID 540281;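 further: plate controls were DMSO with enzyme for no effect and buffer wells lacking enzyme for full effect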
# MG interference: colorimetric interference in Scp-1 counter-screen. AID 540313. shares compounds with Scp1 inh. apparent inhibition (interference), % at 20 µM. 2,500 tested, under 10 active. Colorimetric interference counterscreen, malachite green absorbance 630 nm;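 further: compounds added after enzyme reaction finished so only phosphate colour detection is probed; plate controls were DMSO wells with completed Scp-1 reaction for no effect and substrate wells lacking enzyme for full effect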
# Scp-1 Tm shift: binds human Scp-1, shifting its melting temperature; 1,500 tested, 25% active; thermal shift relative to vanadate control, % at 40 µM; Recombinant SCP1, Sypro Orange thermal shift Tm; AID 540329; shares compounds with Scp1 inh;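 active means substances whose mean melting-temperature shift, as a percentage of the reference inhibitor's shift, reaches about 5.3%, limit read from the data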;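 further: 0% = Tm of DMSO wells and 100% = Tm with sodium orthovanadate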
# Rpn11 inh conf: Rpn11 inhibition confirmation, single concentration; shares compounds with Rpn11 inh; purified human 26S proteasome, Ub4-pepOG fluorescence polarization; proteasome pretreated with epoxomicin; inhibition, % at 20 µM; 1,900 tested, 29% active; in the data active means inhibition above about 40%
# MMP-2 counter: blocks human MMP-2, flagging nonselective RPN11 hits; shares compounds with Rpn11 inh; recombinant MMP-2, FRET peptide cleavage fluorescence; inhibition, % at 20 µM; 1,900 tested, 4% active; AID 602330; in the data active means inhibition above about 40%;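 further: human MMP-2 activated beforehand with APMA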
# Thrombin inh: thrombin (bovine) inhibition counter-screen. shares compounds with Rpn11 inh. bovine thrombin cleavage of Ub4-pepOG, fluorescence polarization. inhibition, % at 20 µM. 1,900 tested, 13% active. AID 602333;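 active means mean inhibition at least 40% at 20 µM, or signal 3 deviations below plate average, so some actives read negative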;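 further: plate controls were thrombin with DMSO for no effect and buffer wells lacking thrombin for full effect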
# Target sequence (P00735 whole entry, looked up): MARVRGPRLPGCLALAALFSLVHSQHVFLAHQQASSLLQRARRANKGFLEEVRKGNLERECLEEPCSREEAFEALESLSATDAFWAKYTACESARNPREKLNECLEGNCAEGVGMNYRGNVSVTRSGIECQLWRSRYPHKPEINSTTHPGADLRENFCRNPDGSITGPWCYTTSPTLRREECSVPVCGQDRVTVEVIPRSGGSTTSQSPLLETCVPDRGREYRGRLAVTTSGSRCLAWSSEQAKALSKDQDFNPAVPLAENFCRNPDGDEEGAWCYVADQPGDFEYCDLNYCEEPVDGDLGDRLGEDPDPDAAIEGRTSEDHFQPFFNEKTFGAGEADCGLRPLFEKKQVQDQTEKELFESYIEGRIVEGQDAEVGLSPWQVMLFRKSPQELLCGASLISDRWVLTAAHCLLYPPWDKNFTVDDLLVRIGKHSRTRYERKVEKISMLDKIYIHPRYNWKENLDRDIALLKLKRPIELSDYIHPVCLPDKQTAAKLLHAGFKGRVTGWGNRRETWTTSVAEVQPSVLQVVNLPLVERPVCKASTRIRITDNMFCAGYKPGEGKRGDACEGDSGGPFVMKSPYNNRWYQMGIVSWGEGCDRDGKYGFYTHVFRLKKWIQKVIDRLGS
# Active calls of the source: *; / = no result shown.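 How the source made its calls, unless noted: active means inhibition of at least 30% at 20 µM; inactive means the rest.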
SMILES,STEP block,Rpn11 inh,SUMO1 PPI mod,LMPTP block,DNMT1 block,Scp1 inh,Scp-1 conf,MG interference,Scp-1 Tm shift,Rpn11 inh conf,MMP-2 counter,Thrombin inh
CC(C)c1ccc(S(=O)(=O)N(C)C2(C)CCS(=O)(=O)C2)cc1 (centres undefined),-0.2,-6.6,0.3,-0.8,0.8,-6.9,/,/,/,/,/,/
Cc1ccc(NC(=O)CCCCCC2NC(=O)NC2C)cc1 (centres undefined),1.0,-3.0,1.6,-0.1,0.3,-2.7,11.4,4.5,/,/,/,/
Cc1ccc(-c2nc(NC(=O)CSc3nnc4scc(-c5ccccc5)n34)ns2)cc1,1.4,59.7*,-4.1,13.1,31.9,63.8*,65.4*,-7.3,-0.4,6.8,-30.1,-2.4
CSc1nc2nccc(-c3ccc(Cl)cc3)n2n1,5.2,82.7*,1.4,24.9,9.5,84.1*,71.4*,-14.5,-22.2,36.1,65.6*,-9.7
O=C(N/N=C/c1sc(=O)n(Cc2ccc(Br)cc2)c1Cl)c1ccco1,95.9*,147.8*,44.8*,68.8*,31.1,103.1*,84.0*,-9.3,5.3*,-23.9,47.7*,38.4
Cc1c(C(=O)Nc2ccccc2)c2ccc(C(F)(F)F)cc2n1O,-0.8,-0.8,7.6,0.1,1.0,-10.8,/,/,/,/,/,/
Clc1ccc(OCc2nn3c(-c4ccco4)nnc3s2)c(Cl)c1,4.4,90.4*,0.3,31.5,38.7,81.3*,70.1*,-10.9,1.6,27.4,5.7,6.8
CCOc1ccc(/C=C2/SC(=S)N(CCC(=O)Nc3ccc(C(=O)O)cc3)C2=O)cc1,47.4*,78.7*,61.5*,64.0*,27.9,55.5*,77.9*,-9.3,1.7,-9.6,-2.0,1.7
COc1cc(/C=C2\C(=N)N3N=C(S(C)(=O)=O)SC3=NC2=O)ccc1OC(=O)c1ccco1,0.7,44.2*,4.1,1.1,20.4,52.0*,68.5*,-14.2,10.9*,5.4,-20.5,7.5
O=C(CSc1ncnc2c1oc1ccccc12)Nc1nc2ccccc2s1,0.6,-9.9,-5.1,0.0,23.4,-9.1,/,/,/,/,/,/
Cc1cc2[nH]c3ccccc3c2c(C)n1,-5.7,-2.9,3.1,16.5,26.1,0.5,/,/,/,/,/,/
CCN(CC)S(=O)(=O)c1ccc(NC(=O)c2ccc(OCC3CCCO3)cc2)cc1 (centres undefined),-0.5,-7.4,4.5,3.8,-2.7,-10.2,/,/,/,/,/,/
O=C(N/N=C/c1cc2ccccc2nc1Cl)/C(=C/c1cccs1)NC(=O)c1ccccc1,13.7,52.0*,9.2,-2.5,-7.9,98.7*,34.8*,-7.9,3.0,18.9,-174.7,15.0
COc1cc2sc3ccc(C#Cc4ccccn4)cc3c(=O)c2cc1OC,10.4,55.7*,32.4,41.8,-32.6,50.4*,5.4,-14.7,/,-14.6,-37.7,-2.8
CCC1CCc2sc(C(=O)O)cc2C1 (centres undefined),-7.7,0.2,2.9,-2.4,3.9,-9.6,/,/,/,/,/,/
CCCCN(CCCC)CCNC(=O)CN1C(=O)COc2ccc(S(=O)(=O)N3CCC(C)CC3)cc21,-1.9,-4.7,-0.6,0.3,-0.5,-1.7,/,/,/,/,/,/
